Drawing on the RNAGym collection of RNA variant scans (doi:10.1002/anie.201605470), this text covers self-cleavage for 167 variants.

B1: Osa-1-4 twister ribozyme (parent)
chain: CCGCCUAACACUGCCAAUGCCGGUCCCAAGCCCGGAUAAAAGUGGAGGGGGCGG

This data set covers variants of B1. The data set is described as follows: self-cleavage, relative activity (ratio to wild type); higher = more cleavage; co-transcriptional. A digest of the protocol:
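A DNA template for a 54-nucleotide Oryza sativa twister ribozyme was synthesised with 97 % wild-type base and 1 % of each other base at the 48 positions downstream of the cleavage site. It was transcribed in vitro for 2 h at 37 °C, allowing co-transcriptional self-cleavage, then reverse-transcribed with a template-switching oligonucleotide, PCR-amplified and deep-sequenced. Cleavage status was scored from reads with or without upstream sequence. Relative activity is fraction cleaved normalised to wild type.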
Consider A39U A40U, for which the self-cleavage was determined as 0.64.
Regarding A39U A40C, the self-cleavage came to 0.12.
For A39U A40G the value was 0.65; for A40C A41G, 0.1.
For A40C A41C the value was 0.28; for A40C A41U, 0.42.
With A39U C21A, the self-cleavage is 0.38.
For A39U C21U the value was 0.99.
For A39U C21G the value was 0.07; for A40C C20U, 0.08; for A40C C20A, 0.09.
For A40C C20G the value was 0.04; for A39G G30C, 0.05.
As to A39G G30U, the self-cleavage was 0.04.
For the variant A39G G30A, the self-cleavage stood at 0.05.
With A39G C31A, the self-cleavage stood at 0.03.
With A39G C31G the figure was 0.1.
Take A39G C31U: the self-cleavage worked out at 0.56.
With A39G G48U, the self-cleavage was 0.07.
With A39G G48C, the self-cleavage came to 0.08.
For A39G G48A, the self-cleavage was 0.1.
For A39G G44C the value was 0.93; for A39G G44U, 0.89; for A39G G44A, 0.85.
For A39U G13A the value was 0.05.
With A39U G13U the figure was 0.02; with A39U G13C, 0.03; with A39G U18C, 0.96.
With A39G U18G, the self-cleavage was 0.87.
With A39G U18A the figure was 1; with A39G C32G, 0.14.
As to A39G C32A, the self-cleavage worked out at 0.08.
As to A39G C32U, the self-cleavage amounted to 0.1.
Regarding A39G C52A, the self-cleavage was 0.97.
With A39G C52G the figure was 0.98; with A39G C52U, 1.04; with A39U G53A, 0.49.
With A39U G53C the figure was 0.07.
With A39U G53U the figure was 0.19; with A39U G22U, 0.67; with A39U G22C, 0.06.
Consider A39U G22A, for which the self-cleavage is 0.93.
For A39U C9U, the self-cleavage was determined as 0.74.
For A39U C9A the value was 0.33; for A39U C9G, 0.42.
Consider A40C C27A, for which the self-cleavage came to 0.05.
Regarding A40C C27U, the self-cleavage was found to be 0.03.
As for A40C C27G, the self-cleavage is 0.02.
With A39U C32G the figure was 0.1; with A39U C32A, 0.08; with A39U C32U, 0.11.
Turning to A40C G19A, the self-cleavage is 0.07.
As for A40C G19C, the self-cleavage is 0.02.
For the variant A40C G19U, the self-cleavage was found to be 0.04.
With A39U G23U, the self-cleavage was 0.05.
On to A39U G23C, for which the self-cleavage turned out to be 0.06.
With A39U G23A, the self-cleavage worked out at 0.26.
For A39U G45U the value was 0.05; for A39U G45A, 0.12; for A39U G45C, 0.06.
For A39G G42A the value was 0.37; for A39G G42U, 0.08; for A39G G42C, 0.16.
For A40G A7C the value was 0.05; for A40G A7U, 0.08.
For the variant A40G A7G, the self-cleavage turned out to be 0.35.
For A40C G23U the value was 0.02; for A40C G23A, 0.06.
Regarding A40C G23C, the self-cleavage came to 0.02.
With A39U G19A the figure was 0.35.
For A39U G19U the value was 0.11; for A39U G19C, 0.07; for A40C G50U, 0.07.
For A40C G50A the value was 0.08.
In the case of A40C G50C, the self-cleavage is 0.07.
For A39U U18G the value was 0.88; for A39U U18A, 0.95.
As to A39U U18C, the self-cleavage worked out at 0.97.
For A39U C15U the value was 0.56; for A39U C15G, 0.23.
Regarding A39U C15A, the self-cleavage is 0.24.
In the case of A40C A7G, the self-cleavage came out at 0.06.
For A40C A7U the value was 0.02; for A40C A7C, 0.02; for A40C C9U, 0.05.
On to A40C C9G, for which the self-cleavage is 0.07.
With A40C C9A the figure was 0.02; with A40C C15U, 0.05; with A40C C15G, 0.04.
As to A40C C15A, the self-cleavage worked out at 0.05.
With A39G G45C the figure was 0.07.
Regarding A39G G45U, the self-cleavage was 0.08.
With A39G G45A the figure was 0.13; with A40C G22A, 0.09.
With A40C G22U the figure was 0.07; with A40C G22C, 0.02; with A40C U37G, 0.12.
With A40C U37A the figure was 0.07.
In the case of A40C U37C, the self-cleavage stood at 0.07.
For A39G G51C the value was 0.09.
For the variant A39G G51A, the self-cleavage was 0.67.
Regarding A39G G51U, the self-cleavage was 0.3.
For A40C U18G the value was 0.09; for A40C U18C, 0.08.
A40C U18A: the self-cleavage is 0.07.
As for A39G U24A, the self-cleavage was determined as 0.09.
Turning to A39G U24C, the self-cleavage came to 0.14.
For A39G U24G, the self-cleavage amounted to 0.02.
Take A40C C33G: the self-cleavage stood at 0.02.
With A40C C33A, the self-cleavage turned out to be 0.05.
On to A40C C33U, for which the self-cleavage turned out to be 0.04.
In the case of A39U G49C, the self-cleavage amounted to 0.06.
For A39U G49A the value was 0.11; for A39U G49U, 0.08; for A39U G48C, 0.05.
Turning to A39U G48U, the self-cleavage turned out to be 0.06.
For A39U G48A the value was 0.08; for A40C C32A, 0.04; for A40C C32G, 0.03.
With A40C C32U the figure was 0.03; with A40C C14A, 0.04.
With A40C C14U, the self-cleavage was 0.05.
With A40C C14G the figure was 0.03.
Take A39U G50U: the self-cleavage is 1.01.
For A39U G50C the value was 0.82.
With A39U G50A, the self-cleavage was determined as 0.63.
Turning to A39U C14G, the self-cleavage was determined as 0.12.
For A39U C14U the value was 0.17; for A39U C14A, 0.09; for A40G A46G, 0.05.
For A40G A46U the value was 0.08; for A40G A46C, 0.06; for A39U G42C, 0.11.
Turning to A39U G42A, the self-cleavage came to 0.17.
Regarding A39U G42U, the self-cleavage came to 0.07.
Consider A39U G51U, for which the self-cleavage turned out to be 0.28.
For A39U G51A the value was 0.61; for A39U G51C, 0.06.
With A40C C11A the figure was 0.05; with A40C C11U, 0.07.
Turning to A40C C11G, the self-cleavage amounted to 0.03.
With A39U U24C the figure was 0.12; with A39U U24A, 0.07.
On to A39U U24G, for which the self-cleavage amounted to 0.03.
With A39U C11G the figure was 0.24; with A39U C11U, 0.89; with A39U C11A, 0.38.
Consider A40C G42U, for which the self-cleavage is 0.03.
In the case of A40C G42C, the self-cleavage amounted to 0.06.
With A40C G42A the figure was 0.07; with A39U C25A, 0.06.
Turning to A39U C25G, the self-cleavage amounted to 0.07.
With A39U C25U the figure was 0.45; with A40C G48U, 0.03; with A40C G48A, 0.02.
Take A40C G48C: the self-cleavage was 0.02.
With A39U G47A the figure was 0.13; with A39U G47C, 0.07; with A39U G47U, 0.11.
With A40C G47A the figure was 0.05; with A40C G47U, 0.04.
With A40C G47C the figure was 0.03; with A39U A46U, 0.07.
Regarding A39U A46G, the self-cleavage is 0.04.
With A39U A46C the figure was 0.05; with A39U C52U, 1; with A39U C52A, 0.96.
